High-throughput results as filed in PubChem.
T cruzi growth-1 – T. cruzi proliferation inhibition. actives 5.9% (n = 77,000). T. cruzi beta-gal in NIH3T3, GalScreen luminescence, 90 h. AID 624255. inhibition, % at 8.34 µM;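 active = mean inhibition above about 93%, with at least 55% of replicates each passing it, limit read from the data, passing the limit was not always enough; inconclusive = only one of those two conditions holds; inactive = neither condition holds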
KDM4C inh – blocks human GASC-1 (KDM4C) demethylase activity; Q9H3R0; GST-KDM4C 2-372, H3K9me3 peptide, LANCE TR-FRET; inhibition, % at 12.5 µM; actives 0.15% (n = 96,000); AID 720574;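 active = mean replicate inhibition above about 25%, with at least 55% of replicates also reaching it, limit read from the data, passing the limit was not always enough; inconclusive = only one of those two conditions met; inactive = neither condition met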
Target sequence (Q9H3R0 2-372 limits assumed): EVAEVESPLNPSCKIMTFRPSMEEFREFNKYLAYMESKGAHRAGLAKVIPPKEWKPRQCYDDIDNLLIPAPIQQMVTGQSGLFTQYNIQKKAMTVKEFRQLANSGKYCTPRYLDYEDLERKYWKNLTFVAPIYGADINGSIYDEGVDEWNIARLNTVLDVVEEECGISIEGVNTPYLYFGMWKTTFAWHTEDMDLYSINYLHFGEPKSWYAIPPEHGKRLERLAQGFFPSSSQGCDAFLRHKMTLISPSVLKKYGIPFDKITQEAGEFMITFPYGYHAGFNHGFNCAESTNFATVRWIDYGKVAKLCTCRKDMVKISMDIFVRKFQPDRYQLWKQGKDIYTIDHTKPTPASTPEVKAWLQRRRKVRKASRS
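Material: GST-tagged GASC-1 (JMJD2C) catalytic fragment, aa 2-372 / Quantity: enzyme final amount 10 nM / Medium: HEPES buffer, pH 7.5, plus ascorbate / Doses: one test concentration per compound / Incubation: 30 min reaction, 60 min detection, RT / Measured by: LANCE TR-FRET / Read-out: inhibition from TR-FRET ratio decrease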
IDH1 mut inh – IDH1 R132H (human) inhibition | IDH1 R132H reductase, diaphorase/resazurin fluorescence, 60 min | O75874 | inhibition, % at 10 µM | AID 624101 | actives 0.18% (n = 70,000); in the data active = inhibition above about 34%; inconclusive = no clear call, values can overlap the other calls; inactive = below about 11%;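 also: 0% = DMSO and 100% = no enzyme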
T cruzi growth-2 – inhibitors of T. cruzi proliferation | shares compounds with T cruzi growth-1 | T. cruzi beta-gal in NIH3T3, GalScreen luminescence, 90 h | inhibition, % at 8.35 µM | actives 72% (n = 5,600) | AID 651739;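 active = mean replicate inhibition above about 95% and at least 55% of replicates individually reaching it, limit read from the data; inconclusive = only one of the two criteria is met; inactive = neither criterion is met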
T cruzi growth-3 – blocks T. cruzi growth in NIH3T3 host cells; inhibition, % at 2.09 µM; shares compounds with T cruzi growth-1; AID 651740; actives 21% (n = 5,600); T. cruzi beta-gal in NIH3T3, GalScreen luminescence, 90 h;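 active = mean inhibition above about 95%, with at least 55% of replicates also reaching it, limit read from the data; inconclusive = meets just one of the two conditions; inactive = meets neither condition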;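 also: plate controls were neutral control median for no effect and positive control median for full effect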
3T3 cytotox – kills mouse NIH/3T3 fibroblasts; cytotoxicity (signal decrease), % at 8.35 µM; actives 14% (n = 5,600); NIH/3T3 viability, CellTiter-Glo ATP luminescence, 90 h; shares compounds with T cruzi growth-1;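 active = mean signal decrease across replicates above about 35% based on untreated-well scatter, with enough replicates individually passing, limit read from the data; inconclusive = no rule stated though some were filed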;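 also: 0% = median of neutral control wells and 100% = median of positive control wells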
3T3 cytotox 2 – cytotoxicity in mouse NIH/3T3 fibroblasts. actives 56% (n = 5,600). AID 651744. NIH/3T3 viability, CellTiter-Glo ATP luminescence, 90 h. inhibition, % at 24.9 µM. shares compounds with T cruzi growth-1;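 active = mean loss of cell viability signal at or above a set limit, and enough replicates individually reaching it; inconclusive = meets only the mean limit or only the replicate share; inactive = meets neither condition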;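 also: 0% = median of neutral control wells and 100% = median of positive control wells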
Active calls of the source: *; u = inconclusive; x = no result given. The sample as a whole holds a higher share of hits than the screen did.

SMILES	T cruzi growth-1	KDM4C inh	IDH1 mut inh	T cruzi growth-2	T cruzi growth-3	3T3 cytotox	3T3 cytotox 2
COc1ccc(-c2ccc3c(c2)[C@@H]2[C@@H](CCN2C(=O)Cc2cccnc2)[C@@H](CO)N3C)cc1	80.8	1.6	x	x	x	x	x
Nc1cc(N)nc(SCC(=O)c2ccc(F)cc2)n1	x	x	2.6	x	x	x	x
CSc1ccc(C(Nc2ccccn2)c2cc(Cl)c3cccnc3c2O)cc1 (configuration not stated)	x	x	0.0	x	x	x	x
CN(CC(=O)Nc1ccc(F)cc1F)S(=O)(=O)c1ccccc1	x	x	-0.2	x	x	x	x
Cc1ccccc1S(=O)(=O)N1[C@H](C#N)[C@H](c2ccc(-c3ccccc3)cc2)[C@H]1CO	103.4*	-1.2	x	98.2*	65.9	40.5*	47.3*
CC(Oc1ccc(F)cc1)C(=O)Nc1sc2c(c1C(N)=O)CCCC2 (configuration not stated)	x	x	0.8	x	x	x	x
CSc1ccccc1NC(=O)C(C)n1nc(C)c([N+](=O)[O-])c1C (configuration not stated)	x	x	0.2	x	x	x	x
COc1ccc(CN(C)C[C@H]2OCCCC[C@H](C)Oc3ccc(NS(=O)(=O)c4ccccc4)cc3C(=O)N([C@@H](C)CO)C[C@H]2C)cc1	103.3*	-1.3	x	108.9*	41.9	24.2	89.5*
C[C@@H](NC(=O)C[C@H]1CC[C@H]2[C@@H](COC[C@@H](O)CN2Cc2ccc(C(F)(F)F)cc2)O1)c1ccccc1	u	5.5	x	66.1	61.0	11.7	8.1
C[C@H](CO)N1C[C@H](C)[C@H](CN(C)CC2CCCCC2)OCCCC[C@H](C)Oc2ccc(NC(=O)NC3CCCCC3)cc2C1=O	77.9	-2.2	x	x	x	x	x
CN(C)c1ccc2c(c1)[C@@H]1C[C@H](CC(=O)O)O[C@@H](CO)[C@@H]1O2	40.2	13.9	-16.3	x	x	x	x
O=C(c1ccccc1F)N1CC[C@@H]2[C@H]1c1cc(-c3ccccc3)ccc1N[C@@H]2CO	93.3	-4.8	x	x	x	x	x
C[C@@H]1CN([C@@H](C)CO)S(=O)(=O)c2ccc(C#Cc3ccccc3)cc2O[C@H]1CN(C)C(=O)Nc1ccc2c(c1)OCO2	132.4*	-2.2	x	97.6*	85.2	u	44.9*
Cc1cccc(-c2ccc([C@H]3[C@@H](CO)N4CCCCN(S(=O)(=O)c5cn(C)cn5)C[C@H]34)cc2)c1	75.5	-0.7	x	x	x	x	x
O=C(Nc1ccccc1)N1CCCCN2[C@H](C1)[C@H](c1ccc(C3=CCCCC3)cc1)[C@@H]2CO	110.2*	-0.8	x	108.9*	78.2	16.5	79.2*
C/C=C/c1ccc2c(c1)O[C@H](CN(C)C(=O)Nc1ccc(F)cc1)[C@H](C)CN([C@H](C)CO)S2(=O)=O	65.0	-2.0	0.2	x	x	x	x
C[C@@H]1CCCCO[C@@H](CN(C)C(=O)Nc2ccc(F)cc2)[C@H](C)CN([C@@H](C)CO)C(=O)c2cc(NC(=O)c3ccccc3)ccc2O1	56.6	-0.6	x	x	x	x	x
O=C(C[C@@H]1CC[C@H]2[C@@H](COC[C@H](O)CN2CCc2ccccc2)O1)NCc1ccc(Oc2ccccc2)cc1	63.6	-4.0	x	x	x	x	x
C[C@@H]1CCCCO[C@H](CN(C)C(=O)Nc2ccc(C(F)(F)F)cc2)[C@H](C)CN([C@H](C)CO)C(=O)c2cc(NC(=O)c3ccncc3)ccc2O1	103.4*	-0.6	x	113.5*	50.3	-6.9	42.0*
Cc1cc(Br)ccc1OCC(=O)Nc1ccccc1[N+](=O)[O-]	x	x	-0.1	x	x	x	x
C[C@H](CO)N1C[C@H](C)[C@H](CN(C)Cc2ccc(-c3ccccc3)cc2)Oc2cc(C#CC(C)(C)O)ccc2S1(=O)=O	121.7*	-1.6	x	91.6	115.7*	51.1*	104.0*
C[C@H](CO)N1C[C@H](C)[C@H](CN(C)Cc2ccc(Oc3ccccc3)cc2)Oc2ccc(NC(=O)Nc3cccc4ccccc34)cc2C1=O	122.8*	-3.3	x	103.8*	99.7*	33.1	37.0*
O=[N+]([O-])c1cc(C(F)(F)F)ccc1N(CCO)CCO	x	x	0.7	x	x	x	x
C[C@H]1CCCCO[C@@H](CN(C)Cc2ccccc2)[C@@H](C)CN([C@@H](C)CO)C(=O)c2cc(NC(=O)NC3CCCCC3)ccc2O1	-115.5	2.0	4.6	x	x	x	x
O=C(C[C@@H]1C[C@H]2c3cc(NC(=O)NC4CCCC4)ccc3O[C@H]2[C@H](CO)O1)NCc1ccccc1	102.0*	-1.1	-0.6	11.1	-29.2	-8.1	21.7
SMILES	T cruzi growth-1	KDM4C inh	IDH1 mut inh	T cruzi growth-2	T cruzi growth-3	3T3 cytotox	3T3 cytotox 2
C[C@@H]1CN([C@@H](C)CO)C(=O)c2cc(NC(=O)Cc3ccccc3)ccc2O[C@@H](C)CCCCO[C@@H]1CN(C)C(=O)Nc1cccc2ccccc12	0.6	-2.2	4.4	x	x	x	x
O=c1c2c3c(sc2nc(SCc2nc4ccccc4[nH]2)n1-c1ccccc1)CCC3	x	x	0.3	x	x	x	x
CN(CC(=O)O)C(=O)c1ccc(S(=O)(=O)N2CCCC2)cc1	x	x	0.4	x	x	x	x
Cc1nn(C(C)C(=O)Nc2ccc(F)c(Cl)c2)c(C)c1[N+](=O)[O-] (configuration not stated)	x	x	0.6	x	x	x	x
COc1ccc(NC(=O)CNS(=O)(=O)c2ccccc2)cc1OC	x	x	-0.1	x	x	x	x
N#C[C@@H]1[C@H](c2ccc(-c3ccccc3F)cc2)[C@@H](CO)N1C(=O)C1CC1	66.3	-0.3	x	x	x	x	x
CCCC#Cc1ccc([C@@H]2[C@@H](CO)N3CCCCN(C(=O)NC4CCCC4)C[C@@H]23)cc1	86.2	1.5	x	x	x	x	x
O=C(Nc1nccs1)[C@@H]1[C@@H](CO)[C@@H]2Cn3c(ccc(-c4cccnc4)c3=O)[C@@H]2N1CC1CCCC1	85.1	-0.3	x	x	x	x	x
CCc1csc(N2[C@@H](C#N)[C@@H](c3ccc(C4=CCCC4)cc3)[C@@H]2CO)n1	100.6*	-1.6	x	103.1*	60.1	42.1*	77.3*
Cc1cc(NC(=O)C(=O)NCCCN2CCOCC2)ccc1Br	x	x	0.0	x	x	x	x
COc1ccccc1NC(=O)Cn1cnc2scc(-c3cccc([N+](=O)[O-])c3)c2c1=O	x	x	0.4	x	x	x	x
COc1ccc(N(Cc2cc3cc(C)ccc3[nH]c2=O)C(=O)c2ccccc2)cc1	x	x	0.4	x	x	x	x
CCc1ccc(Nc2nc3ccccc3nc2NS(=O)(=O)c2ccc(NC(C)=O)cc2)cc1	x	x	2.5	x	x	x	x
C[C@H]1CN([C@@H](C)CO)C(=O)c2cc(NC(=O)Nc3ccc(C(F)(F)F)cc3)ccc2O[C@@H]1CN(C)Cc1ccc(-c2ccccc2)cc1	112.6*	2.9	x	108.0*	40.4	3.1	104.1*
CCc1cnc(N2[C@@H](C#N)[C@H](c3ccc(C#Cc4ccccc4F)cc3)[C@@H]2CO)s1	110.1*	-1.3	x	105.1*	94.3	10.7	1.6
COc1ccc(C#Cc2ccc3c(c2)[C@@H]2[C@@H](CCN2C(=O)c2cccc(F)c2)[C@@H](CO)N3)cc1	102.2*	-0.6	x	108.1*	83.9	-1.6	25.8*
